{"data": "Measurements of several laboratories", "organism": "Bacillus subtilis", "effect on": "microbial growth", "note": "Protocols differ between the studies behind these lines."}
{"Compound": "O=C(O)CN1C(=O)/C(=C/c2ccc(-c3ccc(N(c4ccccc4)c4ccccc4)cc3)c3ccccc23)NC1=S", "technique": "broth dilution", "strain": "ATCC6633", "MIC": "> 1000 µg/mL"}
{"Compound": "COc1cccc(OC)c1C(=O)N[C@@H]1C(=O)N2[C@@H]1SC(C)(C)[C@@H]2C(=O)O", "technique": "broth dilution", "strain": "168", "MIC": "0.625 µg/mL"}
{"Compound": "C/C=C(\\C)c1cc(OC(=O)c2c(C)c(Cl)c(O)c(Cl)c2O)c(C)c(O)c1C(=O)O", "technique": "broth dilution", "strain": "BS01", "MIC": "64 µg/mL"}
{"Compound": "CCCCC[P+](/C=C(/c1ccccc1)c1cc(Cl)ccc1OC)(CCCCC)CCCCC", "time": "21 h", "MIC": "2 µM"}
{"Compound": "O=C(O)c1ccc(-n2cc(/C=N/Nc3ccc(C(F)(F)F)cc3)c(-c3cccc(F)c3)n2)cc1", "strain": "ATCC6623", "MIC": "12.5 µg/mL"}
{"Compound": "C[n+]1ccc(/C=C2\\Sc3ccccc3N2CCCN2CCCCC2)c2ccccc21.[I-]", "technique": "broth dilution", "strain": "168", "MIC": "16 µg/mL"}
{"Compound": "O=C(O)c1ccc(-n2cc(/C=N/N(c3ccccc3)c3ccccc3)c(-c3ccc(F)cc3)n2)cc1", "strain": "ATCC6623", "MIC": "1.56 µg/mL"}
{"Compound": "CCCC[P+](/C=C(/c1ccccc1)c1cc(Cl)ccc1O)(CCCC)CCCC", "time": "21 h", "MIC": "10 µM"}
{"Compound": "O=C(O)CN1C(=O)/C(=C/c2ccc(-c3ccc(N(c4ccccc4)c4ccccc4)cc3)cc2)SC1=S", "technique": "broth dilution", "strain": "ATCC6633", "MIC": "1.95 µg/mL"}
{"Compound": "CCCCOC(=O)c1cc(O)c(O)c(O)c1", "technique": "broth dilution", "strain": "ATCC6633", "MIC": "> 200 µM"}
{"Compound": "Brc1ccc(NCc2ccc(Oc3ccccn3)cc2)cc1", "MIC": "> 3.1 µg/mL"}
{"Compound": "CC1=NN(CNC(=O)c2ccccn2)C(=O)C1=NNn1c(-c2ccccc2)nc2ccccc2c1=O", "technique": "broth dilution", "time": "24 h", "MIC": "104 µM"}
{"Compound": "Brc1cccc(NCc2ccc(Oc3ccccn3)cc2)c1", "MIC": "> 6.2 µg/mL"}
{"Compound": "CC1=NN(CNc2ccccn2)C(=O)C1=NNn1c(-c2ccccc2)nc2ccccc2c1=O", "technique": "broth dilution", "time": "24 h", "MIC": "55.2 µM"}
{"Compound": "CN[C@H](CC(C)C)C(=O)N[C@H]1C(=O)N[C@@H](CC(N)=O)C(=O)N[C@H]2C(=O)N[C@H]3C(=O)N[C@H](C(=O)N[C@H](C(=O)O)c4cc(O)cc(O)c4-c4cc3ccc4O)[C@H](O)c3ccc(c(Cl)c3)Oc3cc2cc(c3O[C@@H]2O[C@H](CO)[C@@H](O)[C@H](O)[C@H]2O[C@H]2C[C@](C)(N)[C@H](O)[C@H](C)O2)Oc2ccc(cc2Cl)[C@H]1O", "strain": "ATCC6623", "MIC": "0.39 µg/mL"}
{"Compound": "C[n+]1c(/C=C/c2ccc(O)cc2)cc(/C=C2\\Sc3ccccc3N2CCCN2CCOCC2)c2ccccc21.[I-]", "technique": "broth dilution", "strain": "168", "MIC": "4 µg/mL"}
{"Compound": "CN(C)[C@@H]1C(O)=C(C(N)=O)C(=O)[C@@]2(O)C(O)=C3C(=O)c4c(O)cccc4[C@@](C)(O)[C@H]3C[C@@H]12", "strain": "ATCC6633", "MIC": "2 µg/mL"}
{"Compound": "O=C(O)c1ccc(-n2cc(/C=N/Nc3cc(F)ccc3F)c(-c3ccc(F)cc3)n2)cc1", "strain": "ATCC6623", "MIC": "12.5 µg/mL"}
{"Compound": "Cc1ccc(NCc2ccc(Oc3ccccn3)cc2)cc1", "MIC": "1.8 µg/mL"}
